From PubChem
An excerpt weighted towards active compounds, which were near 2% of everything screened.
NR2E3 ag-1: activates human NR2E3 receptor. AID 602229. CHO-S Gal4-NCOR/VP16-NR2E3 two-hybrid, luciferase. inhibition of corepressor binding, % at 3.98 µM. 0.35% of 360,000 active;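 active means inhibition above the mean of all tested compounds plus 3 SD, cut at about 70% in these data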;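 further: 0% = DMSO with NR2E3 transfected cells and 100% = cells lacking NR2E3 construct; higher means lower luciferase signal from less NR2E3 corepressor binding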
Target sequence (Q9Y5X4 whole entry, looked up, the tested form may be a part): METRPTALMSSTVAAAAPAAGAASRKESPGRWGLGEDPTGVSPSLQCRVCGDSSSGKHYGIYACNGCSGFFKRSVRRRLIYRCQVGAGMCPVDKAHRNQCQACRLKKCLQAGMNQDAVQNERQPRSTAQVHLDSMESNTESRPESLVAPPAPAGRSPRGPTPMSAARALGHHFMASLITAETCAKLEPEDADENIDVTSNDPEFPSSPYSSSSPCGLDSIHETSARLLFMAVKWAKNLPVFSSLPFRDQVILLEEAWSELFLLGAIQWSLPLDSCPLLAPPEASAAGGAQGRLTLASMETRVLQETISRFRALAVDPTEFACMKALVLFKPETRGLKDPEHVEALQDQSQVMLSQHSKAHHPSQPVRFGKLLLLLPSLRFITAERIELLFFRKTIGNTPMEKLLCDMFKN
LMP1 NFkB inh: inhibitors of Epstein-Barr LMP1-induced NF-kappaB reporter; AID 504558; inhibition, % at 12.5 µM; 0.69% of 350,000 active; LMP1-induced NF-kappaB luciferase reporter cells, luminescence; in the data active means inhibition above about 41%;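 further: 0% = neutral control wells and 100% = reference inhibitor control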
NR2E3 ag-2: agonists of human nuclear receptor NR2E3; Q9Y5X4; GST-NR2E3/biotin-RetCOR TR-FRET, 1536-well; inhibition of corepressor binding, % at 4.78 µM; 0.12% of 320,000 active; AID 2300;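 active means percent inhibition above the cutoff of mean plus 3 SD of all tested compounds, set per screening campaign, cut at about 20% in these data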;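 further: 0% = DMSO wells and 100% = biotin wells as full block of FRET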
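System: GST-NR2E3 and biotin-RetCOR proteins; probe or stimulus: 7 nM biotin-RetCOR; doses: compound at 4.8 µM, single dose; schedule: Compound–protein incubation for 5 h at 4 °C; detection: time-resolved FRET; read-out: percent inhibition; controls: biotin wells as high control, 0.6% DMSO wells as low control; format: 1536-well plates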
HIF activator: HIF pathway transcriptional activation; U2OS HRE-luciferase reporter, luminescence; normalized: DMSO 0%, desferrioxamine 100%; activation, % at 7.5 µM (by protocol); 0.32% of 300,000 active; AID 1910;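 active means mean activation of at least 10% of the iron chelator positive control signal, with at least half of replicates also reaching 10%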
TROY NFkB inh: TROY signaling inhibition. Q293 LMP1-TROYcd NF-kB luciferase reporter, 4 h. inhibition, % at 10 µM. 0.98% of 360,000 active. AID 1347056;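 active means compounds whose plate-normalised and pattern-corrected inhibition of the luciferase reporter signal at the single screening dose is 50% or more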
The depositor's hits bear a star; x = no result given.

SMILES	NR2E3 ag-1	LMP1 NFkB inh	NR2E3 ag-2	HIF activator	TROY NFkB inh
COc1ccc(-c2ccc(C(=O)Nc3cccc(F)c3)c3occc23)c(C)c1	-118	x	x	x	58*
O=C(N1CCOCC1)N1CCN(S(=O)(=O)c2ccc(Cl)cc2)C1	-21	44*	2	0	3
CC(=O)N[C@H]1[C@H](OC2CCCCC2)O[C@H](COC(C)=O)[C@@H](OC(C)=O)[C@@H]1OC(C)=O	-5	-3	5	-9	15
CCOC(=O)C(=Cc1ccc(-n2cncn2)cc1)C(=O)OCC	-27	11	-2	1	63*
CN(C)S(=O)(=O)c1ccc(-c2csc(N/N=C/c3ccc(O)cc3)n2)cc1	-19	-35	1	2	69*
COc1ccccc1CNC(=O)C1(C)CCN1Cc1ccc2ccccc2c1 (configuration not stated)	0	x	x	x	25
COc1ccc(C(=O)N2CC(=O)Nc3ccccc32)cc1S(=O)(=O)N1CCCC1	-8	43*	4	0	-13
CNc1cncc(-c2ccc(OC)cc2)n1	-70	x	x	x	8
Cn1nnnc1Sc1ncnc2scc(-c3ccc(Cl)cc3)c12	16	32	1	x	64*
COC(=O)c1onc(-c2c(Cl)cccc2Cl)c1C(=O)OC	0	-2	-3	0	2
COc1ccc(-n2ncc3c(N4CCC(C)CC4)ncnc32)cc1	-86	35	0	-1	69*
FC(F)(F)c1ccc(-c2nc(=S)[nH][nH]2)cc1	-35	0	-1	96*	-20
COc1cc2ccc(C(C)=NNC(N)=S)cc2cc1OC	-12	9	x	x	-13
O=C1C(C=Nc2ccccc2)=C(O)c2ccccc21	-79	11	0	5	53*
O=C(c1ccc(CS(=O)Cc2ccccc2Cl)o1)N1CCN(c2cccc(Cl)c2)CC1 (configuration not stated)	-12	70*	-3	0	8
COc1ccc2c(c1)/C(=C\c1cccc(/C=C3/C(=O)Nc4ccc(OC)cc43)n1)C(=O)N2	37	89*	x	x	31
CCN(CC)CCCN(Cc1cc2cc3c(cc2[nH]c1=O)OCCO3)C(=O)Nc1ccccc1	-8	-15	3	1	78*
N#CC(=C(O)CN1CCN(c2ccccc2F)CC1)c1nc(-c2ccc(Cl)cc2)cs1	29	-1	x	x	43
Cc1ccccc1NC(=S)N(Cc1ccccn1)Cc1ccccc1Cl	-8	-6	-2	0	-12
COc1ccc(CCC(=O)Nc2cccc(S(=O)(=O)N3CCCCCC3)c2)cc1OC	-15	8	2	x	25
O=C(CSc1nc2ccccc2o1)Nc1nc(-c2ccccc2)cs1	9	-5	-2	1	80*
Cc1ccc(C(=O)/C=C/C(=O)c2ccc(C)cc2)cc1	-80	45*	1	2	-11
O=C(NCC(c1ccco1)N1CCc2ccccc2C1)c1ccc(Br)cc1 (configuration not stated)	-16	-4	-2	2	-26
Cc1sc2ncnc(NCC3(N4CCOCC4)CCCCC3)c2c1C	-8	-2	-3	0	3
CC(=O)Nc1cccc(-c2ccnc3c2CC(C(=O)NCc2ccc(F)c(F)c2)O3)c1 (configuration not stated)	-16	x	x	x	24
SMILES	NR2E3 ag-1	LMP1 NFkB inh	NR2E3 ag-2	HIF activator	TROY NFkB inh
NC(=O)c1cc([N+](=O)[O-])ccc1Nc1ccccc1	-11	4	2	x	-11
CCOc1ccc2c(c1)c(=O)c(S(=O)(=O)c1ccc(CC)cc1)cn2C	8	-4	1	0	11
COc1cnc(-c2ccccc2)nc1Sc1ccccc1	-16	1	3	0	-4
CC(=O)c1cccc(NC(=O)c2ccc(NC(=O)CCS(=O)(=O)c3cccs3)cc2)c1	-23	5	0	-1	7
Nc1[nH]n(-c2ccccc2)c(=O)c1N=Nc1ccc2c(c1)OCO2	-30	-34	-4	3	-25
CCN(CC)c1ccc(/C=C(/C#N)c2nc3ccccc3[nH]2)c(OC(C)C)c1	-31	5	2	7	69*
Cc1ccc(CNC(=O)C2CCC(=O)N(CCc3ccccc3)C2)s1 (configuration not stated)	-60	-4	2	1	-20
COc1ccc(NC(=O)O/N=C/c2c(C)nn(C(C)(C)C)c2C)cc1	-25	-17	1	0	65*
CN(C)C=NC(=O)c1cn(-c2ccc(F)cc2)c(=O)c2ccccc12	8	6	0	58*	11
COCCCNCC1C(Oc2ccc(Cl)cc2)C(=O)N1c1ccccc1C (configuration not stated)	-16	76*	4	0	-3
COc1cccc2sc3cc(C#CC4(O)CCCCC4)ccc3c(=O)c12	-74	-11	x	x	-70
N=c1n(Cc2ccccc2)c2ccccc2n1CC(O)COc1ccc(Cl)cc1Cl (configuration not stated)	4	-13	x	-8	60*
CCCCNc1cc(NC(C)=O)cc2cc(OC)c(OC)cc12	-22	0	-12	0	14
CN(Cc1ccc(Cl)cc1)C(=O)c1ccc2ccccc2n1	-6	-5	2	0	-9
Cc1ccc(C(=O)NNC(=O)c2ccc(S(=O)(=O)N(C)c3ccccc3)cc2)cc1	-3	7	x	x	-6
CN(C)c1ccc(CC(=O)N2CCCC(c3cc(C(=O)Nc4ccc5c(c4)OCO5)no3)C2)cc1 (configuration not stated)	12	x	x	x	-10
CC(C)(C)c1ccc(-c2cc(-c3ccccc3O)[nH]n2)cc1	7	-52	2	0	83*
NC(c1csc(Nc2ncccn2)n1)c1ccccc1Cl (configuration not stated)	7	x	x	x	9
Cc1ccc(NC(=O)CSc2ncnc3ccccc23)cc1S(=O)(=O)N1CCCCCC1	-15	21	1	2	53*
O=C(Nc1ccc(-c2cn3ccsc3n2)cc1)C1COc2ccccc2O1 (configuration not stated)	-69	-4	-1	-43	57*
CCN(CC)C(=O)C1CCCN(c2ccc([N+](=O)[O-])cc2[N+](=O)[O-])C1 (configuration not stated)	8	52*	3	0	-26
O=[N+]([O-])CC(c1ccccc1)c1c[nH]c2ccccc12 (configuration not stated)	-17	x	1	1	5
O=C(NNC(=O)C1COc2ccccc2O1)c1cccc([N+](=O)[O-])c1 (configuration not stated)	-8	-3	3	-1	-4
CC(C)(C)c1ccc(NC(=O)COc2ccc(-n3ccnc3)cc2)cc1	36	-1	-1	-2	75*
CSc1n[nH]c2nc3c(c(=O)n12)C1(CCCCC1)Cc1ccccc1-3	-17	4	3	0	18
CCN(CC)CCN(C(=O)c1ccccc1OC)c1nc2ccc(F)cc2s1	24	-2	1	x	76*
